According to ChEMBL document CHEMBL4028850, “Identification and Optimization of Pyrrolo[3,2-d]pyrimidine Toll-like Receptor 7 (TLR7) Selective Agonists for the Treatment of Hepatitis B” (J Med Chem, 2017):

Experiments:
[1] = Activation of NFkappaB (unknown origin) expressed in HEK293 cells after 6 hrs luciferase reporter gene assay; format: cell-based; conditions: human
In short: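 HEK293 cells were transfected with the NFκB-luciferase reporter alone, with no TLR vector, to detect direct NFκB activation.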

[2] = Intrinsic clearance in mouse liver microsomes at 1 uM after 60 mins; format: ADME, microsome; conditions: read-out: CLH
[3] = Intrinsic clearance in rat liver microsomes at 1 uM after 60 mins; format: ADME, microsome; conditions: read-out: CLH
[4] = Intrinsic clearance in dog liver microsomes at 1 uM after 60 mins; format: ADME, Canis lupus familiaris, microsome; conditions: read-out: CLH
[5] = Intrinsic clearance in cynomolgus monkey liver microsomes at 1 uM after 60 mins; format: ADME, Macaca fascicularis, microsome; conditions: read-out: CLH
[6] = Intrinsic clearance in human liver microsomes at 1 uM after 60 mins; format: ADME, microsome; conditions: read-out: CLH
[7] = Intrinsic clearance in mouse hepatocytes assessed per million cells at 1 uM up to 120 mins; format: ADME, cell-based, Hepatocyte; conditions: read-out: CLH
[8] = Intrinsic clearance in rat hepatocytes assessed per million cells at 1 uM up to 120 mins; format: ADME, cell-based, Hepatocyte; conditions: read-out: CLH
[9] = Intrinsic clearance in dog hepatocytes assessed per million cells at 1 uM up to 120 mins; format: ADME, cell-based, Canis lupus familiaris, Hepatocyte; conditions: read-out: CLH
[10] = Intrinsic clearance in cynomolgus monkey hepatocytes assessed per million cells at 1 uM up to 120 mins; format: ADME, cell-based, Macaca fascicularis, Hepatocyte; conditions: read-out: CLH
[11] = Intrinsic clearance in human hepatocytes assessed per million cells at 1 uM up to 120 mins; format: ADME, cell-based, Hepatocyte; conditions: read-out: CLH
[12] = Cmax in Sprague-Dawley rat at […], iv or 10 mg/kg, po measured after 1 hr post dose; format: ADME, organism-based; conditions: in vivo
[13] = Tmax in dog at 1 mg/kg, po; format: ADME, organism-based, Canis lupus familiaris; conditions: in vivo
[14] = Cmax in dog at 1 mg/kg, po; format: ADME, organism-based, Canis lupus familiaris; parameters: dose 1 mg/kg, route oral; conditions: in vivo
[15] = Cmax in guinea pig up to […], iv; format: ADME, organism-based, Cavia porcellus; parameters: dose 4.9 mg/kg, route intravenous; conditions: in vivo
[16] = Cmax in C57Bl/6 mouse plasma at 0.3 mg/kg, po measured after 0.5 hrs by LC-MS analysis; format: ADME, organism-based; parameters: dose 0.3 mg/kg, route oral
In short: (§1)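 Female fasted C57Bl/6 mice, nine per dose, got a single oral dose of 0.3, 1, 3 or 10 mg/kg. Blood was drawn at 0.5 h. Three mice per group were sacrificed at 1, 2 or 4 h for plasma and liver compound levels by LC-MS, and mean maximum levels are reported.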

[17] = Cmax in C57Bl/6 mouse liver at 0.3 mg/kg, po measured after 0.5 hrs by LC-MS analysis; format: ADME, organism-based; parameters: dose 0.3 mg/kg, route oral; in short: as §1
[18] = Tmax in C57Bl/6 mouse plasma at 0.3 to 10 mg/kg, po by LC-MS analysis; format: ADME, organism-based
In short: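 Healthy fasted female C57Bl/6 mice, groups of 9, single oral dose 0.3, 1, 3 or 10 mg/kg. Blood at 0.5 h; three mice per group killed at 1, 2 or 4 h for plasma and liver compound (LC-MS) and ISG expression by RT-qPCR as fold change versus vehicle.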

[19] = Ratio of drug uptake in liver to plasma in C57Bl/6 mouse at 0.3 to 10 mg/kg, po by LC-MS analysis; format: ADME, organism-based
In short: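 Healthy fasted female C57Bl/6 mice, 9 per dose group, given a single oral dose of 0.3, 1, 3 or 10 mg/kg. Blood taken at 0.5 h. At 1, 2 or 4 h, three mice per group were sacrificed and plasma and liver compound levels were measured by LC-MS.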

[20] = Cmax in C57Bl/6 mouse plasma at 1 mg/kg, po measured after 0.5 hrs by LC-MS analysis; format: ADME, organism-based; parameters: dose 1 mg/kg, route oral; in short: as §1
[21] = Cmax in C57Bl/6 mouse liver at 1 mg/kg, po measured after 0.5 hrs by LC-MS analysis; format: ADME, organism-based; parameters: dose 1 mg/kg, route oral; in short: as §1
[22] = Cmax in C57Bl/6 mouse plasma at 3 mg/kg, po measured after 0.5 hrs by LC-MS analysis; format: ADME, organism-based; parameters: dose 3 mg/kg, route oral; in short: as §1
[23] = Cmax in C57Bl/6 mouse liver at 3 mg/kg, po measured after 0.5 hrs by LC-MS analysis; format: ADME, organism-based; parameters: dose 3 mg/kg, route oral; in short: as §1
[24] = Cmax in C57Bl/6 mouse plasma at 10 mg/kg, po measured after 0.5 hrs by LC-MS analysis; format: ADME, organism-based; parameters: dose 10 mg/kg, route oral; in short: as §1
[25] = Cmax in C57Bl/6 mouse liver at 10 mg/kg, po measured after 0.5 hrs by LC-MS analysis; format: ADME, organism-based; parameters: dose 10 mg/kg, route oral; in short: as §1
MDR1 = test: Apparent permeability across apical to basolateral side in MDCK cells expressing human MDR1 at 5 uM by LC-MS/MS analysis; format: ADME, cell-based, Canis lupus familiaris; conditions: dog
In short: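 MDCK cells transfected with human MDR1 were grown as confluent monolayers. 5 µM compound was added apically or basolaterally, with or without the P-gp inhibitor GF120918. Appearance on the opposite side was measured by LC-MS/MS to give Papp; efflux ratio = B→A/A→B without inhibitor.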

[26] = Plasma concentration in dog at 1 mg/kg, po measured after 4 hrs post dose; format: ADME, organism-based, Canis lupus familiaris
[27] = Oral bioavailability in cynomolgus monkey at 1 to 10 mg/kg administered via gavage measured up to 72 hrs post dose; format: ADME, organism-based, Macaca fascicularis; conditions: in vivo
[28] = Cmax in cynomolgus monkey at 1 mg/kg administered via oral gavage measured up to 72 hrs post dose; format: ADME, organism-based, Macaca fascicularis; parameters: dose 1 mg/kg, route oral; conditions: in vivo
[29] = Tmax in cynomolgus monkey at 1 mg/kg administered via oral gavage measured up to 72 hrs post dose; format: ADME, organism-based, Macaca fascicularis; conditions: in vivo
In short: (§2)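 Cynomolgus monkeys (five per dose) given single oral gavage doses of 1, 3 or 10 mg/kg; dose levels in different animals, staggered by 3 days. Blood sampled pre-dose and at 0.25, 0.5, 1, 2, 4, 8, 24, 48 and 72 h for plasma compound levels, cytokines (ELISA or Luminex) and gene expression (microarray); clinical signs, body weight and temperature monitored.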

[30] = Cmax in cynomolgus monkey at 3 mg/kg administered via oral gavage measured up to 72 hrs post dose; format: ADME, organism-based, Macaca fascicularis; parameters: dose 3 mg/kg, route oral; conditions: in vivo
[31] = Tmax in cynomolgus monkey at 3 mg/kg administered via oral gavage measured up to 72 hrs post dose; format: ADME, organism-based, Macaca fascicularis; conditions: in vivo; in short: as §2
[32] = AUC (0 to last) in cynomolgus monkey at 3 mg/kg administered via oral gavage measured up to 72 hrs post dose; format: ADME, organism-based, Macaca fascicularis; parameters: dose 3 mg/kg, time 0 - last, route oral; conditions: in vivo
[33] = Cmax in cynomolgus monkey at 10 mg/kg administered via oral gavage measured up to 72 hrs post dose; format: ADME, organism-based, Macaca fascicularis; parameters: dose 10 mg/kg, route oral; conditions: in vivo
[34] = Tmax in cynomolgus monkey at 10 mg/kg administered via oral gavage measured up to 72 hrs post dose; format: ADME, organism-based, Macaca fascicularis; conditions: in vivo; in short: as §2
[35] = AUC (0 to last) in cynomolgus monkey at 10 mg/kg administered via oral gavage measured up to 72 hrs post dose; format: ADME, organism-based, Macaca fascicularis; parameters: dose 10 mg/kg, route oral, time 0 - last; conditions: in vivo
Liver = test: Drug level in Sprague-Dawley rat liver at […], iv or 10 mg/kg, po; format: ADME, organism-based; conditions: in vivo, BLD = below limit of detection
Rattus norvegicus = test: Drug level in Sprague-Dawley rat systemic circulation at […], iv or 10 mg/kg, po; format: ADME, organism-based; conditions: in vivo, BLD = below limit of detection
[36] = Tmax in cynomolgus monkey at 1 to 10 mg/kg administered via oral gavage measured up to 72 hrs post dose; format: ADME, organism-based, Macaca fascicularis; conditions: in vivo; in short: as §2

Cc1cc(COc2nc(N)nc3ccn(Cc4ccccn4)c23)no1
MEC [1]: > 25 µM | microsomal CLint at 1 µM [2]: 55 µL/min/mg | microsomal CLint at 1 µM [3]: > 346 µL/min/mg | microsomal CLint at 1 µM [4]: 44 µL/min/mg | microsomal CLint at 1 µM [5]: 87 µL/min/mg | microsomal CLint at 1 µM [6]: 25 µL/min/mg | hepatocyte CLint at 1 µM [7]: 19 µL/min/1e6 cells | hepatocyte CLint at 1 µM [8]: > 277 µL/min/1e6 cells | hepatocyte CLint at 1 µM [9]: 7 µL/min/1e6 cells | hepatocyte CLint at 1 µM [10]: 80 µL/min/1e6 cells | hepatocyte CLint at 1 µM [11]: 6 µL/min/1e6 cells | Cmax [12]: 314 ng/mL | Tmax [13]: 30 min | Cmax [14]: 125 ng/mL | Cmax [15]: 9700 ng/mL | Cmax [16]: 3.7 ng/mL | Cmax [17]: 6.8 ng/g | Tmax [18]: 30 to 60 min | Kp [19]: 2 | Cmax [20]: 7.1 ng/mL | Cmax [21]: 6.3 ng/g | Cmax [22]: 2.8 ng/mL | Cmax [23]: 23 ng/g | Cmax [24]: 72.9 ng/mL | Cmax [25]: 152 ng/g | Papp A→B at 5 µM (MDR1): 41 ×10⁻⁶ cm/s | concentration at 4 h [26]: 10 ng/mL | bioavailability [27]: < 1% | Cmax [28]: 4.12 ng/mL | Tmax [29]: 60 to 120 min | Cmax [30]: 11.2 ng/mL | Tmax [31]: 30 to 120 min | AUC(0-t) at 72 h [32]: 26.7 ng·h/mL | Cmax [33]: 23.4 ng/mL | Tmax [34]: 30 to 120 min | AUC(0-t) at 72 h [35]: 57.5 ng·h/mL | Drug uptake (Liver): Bld | Drug uptake (Rattus norvegicus): Bld | Tmax [36]: 15 to 120 min
